The record followed here is ChEMBL document CHEMBL5376022, “Design, synthesis and biological evaluation of novel pyrimidine derivatives as bone anabolic agents promoting osteogenesis via the BMP2/SMAD1 signaling pathway” (RSC Med Chem, 2024).

Molecules are shown by their SMILES. Active and inactive are the calls of the source. The calls are words filed in the database; no cut-off is given here.

For data set [1], the system named is Calvarial osteoblast. Nature of the data set: Induction of osteogenesis in BALB/c mouse calvarial osteoblast cells using PNPP as substrate assessed as increase in ALP activity at 0.1 to 10 nM measured after 48 hrs by spectrophotometry. The format is functional, cell-based. The following applies: Calvaria, dose 0.1-10 nM. In outline: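 Neonatal BALB/c calvarial osteoblasts, 2 × 10³ cells per well, adhered 24 h, then exposed to compounds (1 pM to 1 μM range) in osteoblast differentiation medium for 48 h. Cells frozen overnight at −80 or −20 °C, thawed at 37 °C to expose ectoenzyme; p-nitrophenyl phosphate added and ALP activity read at 405 nm. Untreated cells as control.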

Data set [2] has as its system Calvarial osteoblast. The experiment in a line: Cytotoxicity in BALB/c mouse calvarial osteoblast cells at 0.001 to 1000 nM incubated for 48 hrs by MTT assay. The format is toxicity, cell-based, Calvaria. The conditions noted are these: 1 µM, dose 0.001-1000 nM. In outline: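 Primary calvarial osteoblasts from 1–2 day old BALB/c pups (collagenase/dispase digests, α-MEM with 10% FBS) seeded at 2 × 10³ per well. MTT added for 4 h at 37 °C, formazan dissolved in DMSO, absorbance read at 570 nm.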
For orientation: Tetrazolium assays rely on reduction of a dye to a coloured formazan, in cell work by metabolically active cells.

The test system of data set [3] is Calvarial osteoblast. The experiment in a line: Induction of cell proliferation of BALB/c mouse calvarial osteoblast cells at 0.001 nM incubated for 48 hrs by MTT assay relative to control. Format: functional, Calvaria. In outline:
(§1)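 Primary calvarial osteoblasts from 1–2-day-old neonatal BALB/c pups, released by dispase/collagenase digestion and grown in α-MEM with 10% FBS. Seeded at 2 × 10³ cells per well, treated after 24 h for 48 h in α-MEM with 5% FBS, 10 mM β-glycerophosphate and 50 μg mL⁻¹ ascorbic acid. MTT added for 4 h at 37 °C, formazan dissolved in DMSO, absorbance read at 570 nm versus untreated cells.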

A short description of data set [4]: Induction of osteogenesis in BALB/c mouse MSC cells assessed as increase in mineral nodule formation at 0.1 nM treated for 21 days with compound refreshment for every 48 hrs by Alizarin red S staining based analysis relative to control. The format is functional. The following applies: time 21 day. Put shortly:
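Bone marrow cells were flushed from the long bones of 6–8-week-old BALB/c mice and seeded at 2 × 10⁶ per well. Medium: 10% FBS, 100 nM dexamethasone, 50 μg mL⁻¹ ascorbic acid and 10 mM β-glycerophosphate. Compound and medium were renewed every 48 h for 21 days. Cells were fixed in 4% paraformaldehyde and stained with Alizarin red (pH 4.2). Stain was eluted with 10% cetylpyridinium chloride for 1 h and read at 595 nm versus control.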

In data set [5] the test system is Calvarial osteoblast. Nature of the data set: Induction of cell proliferation of BALB/c mouse calvarial osteoblast cells at 0.1 nM incubated for 48 hrs by MTT assay relative to control. Format: functional, Calvaria. In outline:
as §1

With `CCCCCC(=O)Nc1nc(-c2ccc(Cl)cc2)c(Cl)c(-c2cc(OC)c(OC)cc2OC)n1`, the outcome in the data set on Calvarial osteoblast [1] was Active. Also, the Activity entry in the data set with Calvarial osteoblast [2] is recorded as “Non-Toxic”; in the data set on Calvarial osteoblast [3], around 18%; in data set [4], around 27%.
Turning to `COc1cc(OC)c(-c2cc(-c3ccc(Cl)cc3)nc(N)n2)cc1OC`, the result with Calvarial osteoblast [1] was Active. Further, in the data set on Calvarial osteoblast [2], the Activity entry was “Non-Toxic”.
Regarding `COc1cc(OC)c(-c2nc(N)nc(-c3ccc(Cl)cc3)c2Cl)cc1OC`, the result in the data set with Calvarial osteoblast [1] was Active. The figures for the Activity entry (in the data set with Calvarial osteoblast [2]; in the data set with Calvarial osteoblast [5]; in data set [4]) were “Non-Toxic”, around 29% and around 26%, respectively.
